Assay [1] has as its system Enterococcus faecalis. The assay is described as follows: Antibacterial activity against vancomycin-susceptible Enterococcus faecalis EF 12704 infected in New Zealand White rabbit assessed as reduction of bacterial count in aortic valve vegetations at 10 mg/kg, administered through ear vein every 12 hrs for 4 days (reference value: 8.56 +/- 0.74 CFU/g). The assay is classed as functional. Put shortly: (§1)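 New Zealand White rabbits were anesthetized and given left-ventricular catheters. Endocarditis was induced 24 h later with 10^8 CFU E. faecalis. From 24 h post-inoculation, drug was given via the marginal ear vein by computer-controlled pump, simulating human pharmacokinetics of 600 mg every 12 h (10 mg/kg/12 h). After 4 days, aortic vegetations were excised, weighed, homogenized in 0.5 ml saline and cultured quantitatively on agar for 24 h at 37°C.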

Assay [2] concerns Enterococcus faecalis. Briefly: Antibacterial activity against vancomycin-susceptible Enterococcus faecalis EF 12704 infected in New Zealand White rabbit assessed as log reduction of bacterial count in aortic valve vegetations at 10 mg/kg, administered through ear vein every 12 hrs for 4 days. It is filed as functional. The procedure, abridged:
as §1

In assay [3] the test system is Enterococcus faecalis. The assay is described as follows: Antibacterial activity against vancomycin-susceptible Enterococcus faecalis EF 12704 assessed as log reduction in bacterial count at 12 mg/l after 24 hrs by time kill assay. It is filed as functional. Put shortly:
(§2)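 Time-kill experiments used an inoculum of 5 × 10^6 CFU/ml, with bacterial counts followed over 24 h.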

Assay [4] deals with Enterococcus faecalis. Briefly: Antibacterial activity against vancomycin-susceptible Enterococcus faecalis EF 12704 assessed as bactericidal activity at 25 mg/l after 24 hrs by time kill assay. It is filed as functional, organism-based. Put shortly:
as §2

Assay [5] deals with Enterococcus faecalis. Briefly: Antibacterial activity against vancomycin-resistant Enterococcus faecalis EF NJ1 assessed as bactericidal activity at 25 mg/l after 24 hrs by time kill assay. The assay is classed as functional, organism-based. The procedure, abridged: as §2
Assay [6] deals with Enterococcus faecalis. Briefly: Antibacterial activity against vancomycin-susceptible Enterococcus faecalis EF 12704 infected in New Zealand White rabbit assessed as reduction of bacterial count in aortic valve vegetations administered through ear vein every 12 hrs for 4 days (reference value: 8.56 +/- 0.74 CFU/g). The assay is classed as functional.
The subject of assay [7] is Enterococcus faecalis. Briefly: Antibacterial activity against vancomycin-resistant Enterococcus faecalis EF NJ1 infected in New Zealand White rabbit assessed as reduction of bacterial count in aortic valve vegetations administered through ear vein every 12 hrs for 4 days (reference value: 8.60 +/- 0.54 CFU/g). The assay is classed as functional.
In assay [8] the test system is Enterococcus faecalis. Briefly: Antibacterial activity against vancomycin-resistant Enterococcus faecalis EF NJ1 infected in New Zealand White rabbit assessed as log reduction of bacterial count in aortic valve vegetations at 10 mg/kg, administered through ear vein every 12 hrs for 4 days. The assay is classed as functional. Put shortly: as §1

The source made the active and inactive calls. The calls are words filed in the database; no cut-off is given here. Some results are limits rather than exact numbers.

On to `CC(=O)NC[C@H]1CN(c2ccc(N3CCOCC3)c(F)c2)C(=O)O1` [LINEZOLID], for which the log10CFU/g was 6.88 in the assay with Enterococcus faecalis [1] and above 3 with Enterococcus faecalis [2]. In addition, the log10CFU/ml in the assay with Enterococcus faecalis [3] is 1.

For the molecule `CN[C@H](CC(C)C)C(=O)N[C@H]1C(=O)N[C@@H](CC(N)=O)C(=O)N[C@H]2C(=O)N[C@H]3C(=O)N[C@H](C(=O)N[C@H](C(=O)O)c4cc(O)cc(O)c4-c4cc3ccc4O)[C@H](O)c3ccc(c(Cl)c3)Oc3cc2cc(c3O[C@@H]2O[C@H](CO)[C@@H](O)[C@H](O)[C@H]2O[C@H]2C[C@](C)(N)[C@H](O)[C@H](C)O2)Oc2ccc(cc2Cl)[C@H]1O` [VANCOMYCIN], the result in the assay with Enterococcus faecalis [4] and in the assay with Enterococcus faecalis [5] was inactive. The log10CFU/g was determined as 2 in the assay on Enterococcus faecalis [2], 6.7 with Enterococcus faecalis [6], 8.01 in the assay with Enterococcus faecalis [7] and 2 in the assay on Enterococcus faecalis [8].

The record behind these values is ChEMBL document CHEMBL1649273, “In vivo activity of a novel anti-methicillin-resistant Staphylococcus aureus cephalosporin, ceftaroline, against vancomycin-susceptible and -resistant Enterococcus faecalis strains in a rabbit endocarditis model: a comparative study with linezolid and vancomycin” (2009).
